Results gathered from unrelated publications.
Protocols differ between the studies behind these lines.
TAOK2: Serine/threonine-protein kinase TAO2 (TAOK2, Homo sapiens, UniProt Q9UL54)
ALOX12: Polyunsaturated fatty acid lipoxygenase ALOX12 (ALOX12, Homo sapiens, UniProt P18054)
PAK5: Serine/threonine-protein kinase PAK 5 (PAK5, Homo sapiens, UniProt Q9P286)

| SMILES | target | test | system | conditions | measurement | value |
| --- | --- | --- | --- | --- | --- | --- |
| CC[C@H](C)[C@@H](C(=O)O[C@@H](CC(C)C)C(=O)N[C@@H](CC(C)C)C(=O)N[C@@H](C)/C=C/C(=O)N1C(=O)C=C(OC)[C@@H]1C)N(C)C | Falcipain-3 (FP3, Plasmodium falciparum 3D7, UniProt Q8IIL0) | enzyme activity, inhibitor, fluorescence |  | pH 6 | kinact/KI | 7030 M⁻¹ s⁻¹ |
| COc1ncccc1-c1cnn2ccc(N3CCN(C(=O)OC(C)C)CC3)nc12 | TAOK2 | binding, competition with immobilised ligand |  | 1 µM | remaining binding | 64% |
| Cn1cc(-c2cccc(N3CCc4c(sc5c4CC(C)(C)C5)C3=O)c2CO)cc(Nc2ccncn2)c1=O | Phosphatidylinositol 4-phosphate 3-kinase C2 domain-containing subunit alpha (PIK3C2A, Homo sapiens, UniProt O00443) | enzyme activity, inhibitor |  | 1 µM | inhibition | 0% |
| CCCCCc1cc(O)c2c(c1)OC(C)(CCC=C(C)C)C=C2 (stereo not drawn) | ALOX12 | enzyme activity in cells, inhibitor | PMNL | 10 µM | remaining activity | 122% |
| Cn1cc(-c2cc(F)cc(N3CCn4c(cc5c4CCCC5)C3=O)c2CO)cc(Nc2ccc(N3CCN(C4COC4)CC3)cn2)c1=O | Phosphatidylinositol 3-kinase catalytic subunit type 3 (PIK3C3, Homo sapiens, UniProt Q8NEB9) | enzyme activity, inhibitor |  | 0.1 µM | inhibition | -1% |
| CCCCCc1cc(O)c(C/C=C(\C)CCC=C(C)C)c(O)c1 | ALOX12 | enzyme activity in cells, inhibitor | PMNL | 10 µM | remaining activity | 152% |
| Nc1ncc(-c2nc(N3CCOCC3)nc(N3CCOCC3)n2)c(C(F)F)n1 | Serine/threonine-protein kinase RIO2 (RIOK2, Homo sapiens, UniProt Q9BVS4) | binding, competition with immobilised ligand |  | 10 µM | remaining binding | 51% |
| CCN(CC)CCCC[C@H](NC(=O)[C@H](CC(C)C)NC(=O)[C@H](C)NC(=O)[C@H](Cc1ccccc1)NC(=O)c1ccc(C(C)(C)C)cc1)C(=O)N[C@@H](CO)C(=O)OC | Nociceptin receptor (OPRL1, Homo sapiens, UniProt P41146) | ligand displacement, radioligand |  | 10 µM | remaining binding | 76.8% |
| C#Cc1n[nH]c2c(-c3cn([C@@H](C)c4ccccc4)c(=O)[nH]c3=O)cc(F)cc12 | PAK5 | enzyme activity, inhibitor |  | 0.1 µM | inhibition | 4.5% |
| COc1cc(Nc2ncc(F)c(Nc3ccc4c(n3)NC(=O)C(C)(C)O4)n2)cc(OC)c1OC | TAOK2 | binding |  | 10 µM | inhibition | 88% |
| Cc1nn(C)cc1-c1nc2c(N3CCN(Cc4ccc(Cl)cc4)CC3)c(Cl)cnc2[nH]1 | Rhodopsin kinase GRK1 (GRK1, Homo sapiens, UniProt Q15835) | binding, competition with immobilised ligand |  | 1 µM | remaining binding | 100% |
| C#Cc1n[nH]c2c(-c3cn([C@@H](C)c4ccccn4)c(=O)[nH]c3=O)cc(F)cc12 | PAK5 | enzyme activity, inhibitor |  | 0.1 µM | inhibition | 5.1% |
